This is a sample that favours compounds with a hit; in the whole collection about 2.6% have one here.
PRMT1 inh = inhibitors of human PRMT1. Q99873. recombinant PRMT1, activity-based probe fluorescence polarization. inhibition, % at 2.79 µM. 1.3% of 370,000 active. AID 652257;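 active means inhibition above about 21% made by adding two undisclosed values, limit read from the data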
SIAE inh = inhibitors of human sialic acid acetylesterase SIAE; Q9HAT2; SIAE FP-Rh probe binding, fluorescence polarization; inhibition, % at 9.66 µM; 0.69% of 370,000 active; AID 1053197;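 active means inhibition above a cutoff: mean of compounds within the control limits plus 3 SD of those, cut at about 17% in these data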
Target sequence (Q9HAT2 whole entry, looked up): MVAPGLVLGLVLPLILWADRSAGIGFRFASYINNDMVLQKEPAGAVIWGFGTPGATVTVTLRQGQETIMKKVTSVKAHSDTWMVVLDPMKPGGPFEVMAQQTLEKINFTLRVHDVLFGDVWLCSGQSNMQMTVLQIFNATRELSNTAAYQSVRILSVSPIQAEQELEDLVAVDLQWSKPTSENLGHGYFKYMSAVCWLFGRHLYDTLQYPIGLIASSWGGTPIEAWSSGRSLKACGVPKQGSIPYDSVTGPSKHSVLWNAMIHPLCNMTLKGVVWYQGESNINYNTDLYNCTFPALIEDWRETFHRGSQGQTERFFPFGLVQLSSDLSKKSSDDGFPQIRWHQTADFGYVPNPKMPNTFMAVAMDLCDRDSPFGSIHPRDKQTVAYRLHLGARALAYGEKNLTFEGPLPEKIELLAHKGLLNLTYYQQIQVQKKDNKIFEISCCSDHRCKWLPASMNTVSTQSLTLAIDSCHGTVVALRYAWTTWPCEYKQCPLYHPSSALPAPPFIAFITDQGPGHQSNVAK
HTRA1 inhibitor = HTRA1 (human) protease inhibition; 0.5% of 340,000 active; AID 504803; inhibition, % at 5.96 µM; recombinant HTRA1, FP-rhodamine activity-based probe, fluorescence polarization; Q92743; in the data active means inhibition above about 36%
mABHD4 FP = ABHD4 (mouse) inhibition, primary FP screen; purified mABHD4, FP-Rh probe fluorescence polarization; inhibition, % at 8.92 µM; AID 720543; 0.54% of 370,000 active;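 active means inhibition exceeding the mean over every tested compound plus 3 SD, cut at about 30% in these data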
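Assay system: mABHD4 protein; medium: HEPES pH 7.0, NaCl, Pluronic buffer; dosing: 8.92 µM, single dose; schedule: 45 min + 60 min at 25 °C; signal: FP readout, ex 525 nm / em 598 nm; read-out: normalized percent inhibition of probe labeling; repeats: single replicate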
TCR-CD3 inh = human TCR-CD3 binding inhibition | TAMRA-labeled TCR probe fluorescence, biochemical | inhibition, % at 9.4 µM | 0.37% of 360,000 active | AID 651800; in the data active means inhibition above about 19%;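 further: recombinant mutant TCR 2C K166C tagged with TAMRA read by polarization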
PRMT1 confirm = confirmation of human PRMT1 inhibitors; recombinant His-PRMT1, activity-based probe fluorescence polarization; 42% of 3,300 active; AID 687036; inhibition, % at 2.79 µM; shares compounds with PRMT1 inh;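 active means mean inhibition across replicates above the hit cutoff derived for the earlier primary screen, cut at about 22% in these data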
ABHD4 confirm = confirmation of mouse ABHD4 inhibitors; inhibition, % at 8.92 µM; shares compounds with mABHD4 FP; 55% of 1,800 active; purified mABHD4, FP-Rh probe fluorescence polarization;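 active means mean inhibition across replicates above the hit cutoff set in the primary screen, cut at about 30% in these data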
Each line names hits and unclear results; the compound was inactive in the other large screens (follow-up assays come after a bar, where shown).

CC(C)[C@H](NC(=O)OC(C)(C)C)c1nnc(S(=O)(=O)Cc2c(F)cccc2Cl)o1	PRMT1 inh 30, mABHD4 FP 31 | PRMT1 confirm inactive | ABHD4 confirm inactive
Cc1ccc(N2CC(C(=O)OCC(=O)c3ccc([N+](=O)[O-])cc3)CC2=O)cc1 (stereo unspecified)	PRMT1 inh 29 | PRMT1 confirm 48
COc1cc2oc(=O)ccc2cc1[C@@H](O)[C@@H]1OC(C)(C)OC1(C)C	none
Cc1ccccc1-c1n[nH]c(=S)n1/N=C/C=C/c1ccco1	PRMT1 inh 29, mABHD4 FP 35 | PRMT1 confirm inactive | ABHD4 confirm 32
COc1cc(C=C2C(=O)C=CC2=O)ccc1O	PRMT1 inh 91, mABHD4 FP 37 (no result: HTRA1 inhibitor) | PRMT1 confirm 100 | ABHD4 confirm inactive
O=C(CCC(=O)N1CCOc2ccccc21)N1CCN(c2ccccc2)CC1	PRMT1 inh 55 | PRMT1 confirm inactive
Cc1ccc(S(=O)c2snnc2C)cc1 (stereo unspecified)	none
O=C(CC1C(=O)NCCN1Cc1cccc(C(F)(F)F)c1)NC1CCOCC1 (stereo unspecified)	none
COc1cccc(-n2c(=S)sc3c(=O)n(-c4ccccc4OC)c(=S)[nH]c32)c1	PRMT1 inh 82 | PRMT1 confirm inactive
COc1cccc(CNS(=O)(=O)c2ccccc2Br)c1	none (no result: HTRA1 inhibitor)
C[C@H](CO)N1C[C@H](C)[C@@H](CN(C)C(=O)Nc2ccc(C(F)(F)F)cc2)OCc2cn(nn2)CCCC1=O	none (no result: HTRA1 inhibitor)
Cc1ccc(/C=C2/C(=O)c3ccc(C(=O)O)cc3C2=O)o1	PRMT1 inh 41, mABHD4 FP 34 | PRMT1 confirm 39 | ABHD4 confirm inactive
CSc1nc2c(c(=O)[nH]c(=O)n2C)n1Cc1ccc(Cl)cc1	PRMT1 inh 66 | PRMT1 confirm inactive
O=C1CSC(c2cccs2)N1c1nncs1 (stereo unspecified)	none (no result: HTRA1 inhibitor)
CCCSC1=N/C(=C\C=C\c2ccco2)C(=O)S1	PRMT1 inh 48, mABHD4 FP 36 | PRMT1 confirm inactive | ABHD4 confirm inactive
COC(=O)c1nc(NNC(=O)c2ccccc2)sc1-c1ccccc1	PRMT1 inh 43 | PRMT1 confirm inactive
Cc1ccc(C)n1C(CC(=O)O)c1ccc(C#N)cc1 (stereo unspecified)	PRMT1 inh 27 (no result: HTRA1 inhibitor) | PRMT1 confirm inactive
Nc1ccccc1Sc1ccc(C(=O)c2ccccc2C(=O)O)cc1[N+](=O)[O-]	PRMT1 inh 72 | PRMT1 confirm inactive
O=C(Nn1c(O)c(C=C2N=c3ccccc3=N2)sc1=S)c1ccccc1	PRMT1 inh 49 | PRMT1 confirm inactive
Cc1ccc(NC(=O)c2cc(N3C(=O)C=CC3=O)ccc2N2CCOCC2)cc1	PRMT1 inh 91 | PRMT1 confirm 89
O=C(NC1CC(=O)N(c2cccc(F)c2)C1)N1CCN(C(=O)c2ccco2)CC1 (stereo unspecified)	none
CC(=O)c1ccc2c(c1)N(C)c1ccccc1S2	none
COC1=C(OC)C(=O)C(Sc2ccc3ccccc3c2)=CC1=O	PRMT1 inh 95, mABHD4 FP 57 | PRMT1 confirm 94 | ABHD4 confirm 102
N#Cc1c(-c2cccnc2)c2c([nH]c1=S)CCCC2	PRMT1 inh 45 | PRMT1 confirm 32
Cc1ccc(NC(=O)c2cc(NC(=O)c3ccco3)ccc2N2CCOCC2)cc1	none
Cc1cccc(NC(c2ccc(C)s2)c2ccc3ccc(C)nc3c2O)n1 (stereo unspecified)	PRMT1 inh 26 | PRMT1 confirm 28
Cc1c(Cl)cnc(NC(=O)CSc2n[nH]c(N)n2)c1Cl	none
O=C(O)c1ccc2nc(-c3ccco3)c(-c3ccco3)nc2c1	PRMT1 inh 55, mABHD4 FP 63 | PRMT1 confirm 67 | ABHD4 confirm inactive
CC(=O)Nc1ccc(NC(=O)N2CCCCC2)cc1	none
COc1ccc(Nc2ccc([N+](=O)[O-])cn2)cc1	none
COc1cccc(NC(=O)CSCc2nc3sc(C)c(C)c3c(=O)[nH]2)c1	none
CC1OC(CC(=O)O)CC2=C1C(=O)c1c(O)cccc1C2=O (stereo unspecified)	PRMT1 inh 95, mABHD4 FP 40 | PRMT1 confirm 46 | ABHD4 confirm 44
CCN(Cc1ccccc1)C(=O)CCc1nc(CN2CCN(C(=O)c3ccc([N+](=O)[O-])cc3)CC2)no1	none
S=c1[nH]nc(-c2ccc(Cl)cc2)n1/N=C/C=C/c1ccco1	PRMT1 inh 31, mABHD4 FP 31 (no result: HTRA1 inhibitor) | PRMT1 confirm inactive | ABHD4 confirm inactive
CCCSC1=N/C(=C\c2ccc([N+](=O)[O-])o2)C(=O)S1	PRMT1 inh 29, mABHD4 FP 38 | PRMT1 confirm inactive | ABHD4 confirm inactive
CC(=O)c1cc(NC(=O)c2ccc(C)cc2)c(=O)oc1/C=C/N(C)C	none
CNC(=O)c1nnsc1S(=O)c1ccc(Cl)cc1 (stereo unspecified)	PRMT1 inh 77 | PRMT1 confirm 76
Cn1c(=O)[nH]c(=O)c2c1nc(SCCN1CCCCC1)n2CCCc1ccccc1	PRMT1 inh 57 | PRMT1 confirm 46
CC(=O)Nc1c(O)nc(SCC(=O)Nc2c(C)cccc2C)[nH]c1=O	PRMT1 inh 57 | PRMT1 confirm 25
Cn1c(=O)c(NC2CCCCC2)c2c3c(cccc31)C(=O)c1ccccc1-2	PRMT1 inh 77 | PRMT1 confirm 41
Cc1ccc(S(=O)(=O)N2CCCC(C(=O)NCCN3CCC(Cc4ccccc4)CC3)C2)cc1 (stereo unspecified)	none (no result: HTRA1 inhibitor, TCR-CD3 inh)
CC1CCN(S(=O)(=O)c2ccc3c(c2)N(C)C(=O)CC(=O)N3C)CC1	PRMT1 inh 47 | PRMT1 confirm 44
COc1ccccc1C1=NOC(Cn2c(NCCCO)nc3c2c(=O)n(C)c(=O)n3C)C1 (stereo unspecified)	none
O=C1C=CC(=O)N1CCNc1ncc(C(F)(F)F)cc1Cl	PRMT1 inh 92 | PRMT1 confirm 90
Clc1ccc(C2Nc3cccc4cccc(c34)N2)cc1Cl	none
COc1ccc(CN2C(=O)C(CC(=O)NC3CC3)CC(C(=O)N3CCOCC3)=C2C)cc1 (stereo unspecified)	none (no result: HTRA1 inhibitor)
Cc1cccc(C(=O)Nc2cccc3cccnc23)c1	none
CCOc1ccc(N2C(=O)CC(Sc3nnnn3-c3ccccc3)C2=O)cc1 (stereo unspecified)	PRMT1 inh 76 | PRMT1 confirm 43
CN1C(=O)CC(=O)N(C)c2cc(S(=O)(=O)N(C)Cc3ccccc3)ccc21	PRMT1 inh 54 | PRMT1 confirm 36
CC1CN=C(c2ccccc2)O1 (stereo unspecified)	none
COc1ccc(C(=O)Oc2c(CN3CCOCC3)cc(Cl)c3cccnc23)cc1OC	none (no result: HTRA1 inhibitor)
OCCN1CCN(C(=S)c2ccc(Cl)c(Cl)c2)CC1	PRMT1 inh 78 | PRMT1 confirm 78
O=C1SC(SCc2ccccc2)=N/C1=C\c1ccco1	PRMT1 inh 42, mABHD4 FP 30 | PRMT1 confirm inactive | ABHD4 confirm inactive

High-throughput results: PubChem, The Scripps Research Institute Molecular Screening Center
